This is an account of results in ChEMBL document CHEMBL1125415, “Antihyperglycemic activity of novel substituted 3H-1,2,3,5-oxathiadiazole 2-oxides” (1992).

Assay [1] has as its system Mus musculus. Briefly: Antihyperglycemic activity in mice at a dose of 20 mg/kg. The format is functional. Put shortly:
(§1)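 Diabetic db/db mice, after exclusion of the five most extreme baseline glucose values, randomized into groups of equal mean plasma glucose, 4-6 per group. Oral dosing in 2% Tween 80/saline on afternoons of days 1-3 (fed), and day 4 after 3 h fast. Plasma glucose at 2 and 4 h post-dose; mean expressed as % change from day-1 baseline versus vehicle; ANOVA with one-sided Dunnett's test.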

Assay [2] concerns Mus musculus. As to the kind of experiment: Antihyperglycemic activity in mice at a dose of 100 mg/kg. The format is functional. In a few lines:
as §1

With `O=S1NC(Cc2ccc(Br)cc2F)=NO1` (stereo not given), the Decrease in assay [1] is reported as -17%; in assay [2], -28%.
With `O=S1NC(Cc2coc3ccc(Cl)cc23)=NO1` (stereo not given), the Decrease in assay [1] is reported as less than -15%.
Regarding `Cc1ccc(CC2=NOS(=O)N2)cc1C` (stereo not given), the Decrease is given as less than -15% in assay [1] and less than 15% in assay [2].
On the same counts, the results for `O=S1NC(Cc2ccc3c(c2)CCC3)=NO1` (stereo not given) are less than -15% and less than 15%.
Take `O=S1NC(Cc2cccc(Cl)c2)=NO1` (stereo not given): the values for the Decrease in assay [1] and in assay [2] were less than -15% and -40%, respectively.
On to `O=S1NC(Cc2cc3cc(Cl)ccc3s2)=NO1` (stereo not given), for which the Decrease in assay [1] is listed as less than -15%; in assay [2], -24%.
On the same counts, the results for `O=S1NC(Cc2ccc3ccccc3c2)=NO1` (stereo not given) are -37% and -63%.
The corresponding values for `O=S1NC(CC2CCc3ccccc32)=NO1` (stereo not given) are less than -15% and less than 15%.
The corresponding values for `O=S1NC(CC2=Cc3ccccc3CC2)=NO1` (stereo not given) are -23% and -53%.
`O=S1NC(Cc2ccc(-c3ccccc3)cc2)=NO1` (stereo not given): the Decrease is reported as less than -15% in assay [1] and less than 15% in assay [2].
The corresponding values for `O=S1NC(Cc2ccc(OCCc3ccccc3)cc2)=NO1` (stereo not given) are less than -15% and -56%.
The corresponding values for `O=S1NC(Cc2cc3cc(F)ccc3s2)=NO1` (stereo not given) are less than -15% and less than 15%.
In the case of `O=S1NC(CC2=C(Cl)c3ccccc3CC2)=NO1` (stereo not given), the Decrease in assay [1] is reported as -27%.
Take `O=S1NC(Cc2cc3ccccc3o2)=NO1` (stereo not given): the Decrease in assay [1] is less than -15%; in assay [2], less than 15%.
On the same counts, the results for `O=S1NC(Cc2coc3c(Cl)cc(Cl)cc23)=NO1` (stereo not given) are less than -15% and -29%.
Regarding `O=S1NC(Cc2coc3cc(Cl)ccc23)=NO1` (stereo not given), the figures for the Decrease in assay [1] and in assay [2] were less than -15% and -22%, respectively.
On the same counts, the results for `O=S1NC(Cc2ccc3c(c2)CCCC3)=NO1` (stereo not given) are less than -15% and less than 15%.
On the same counts, the results for `O=S1NC(Cc2cc3cc(Br)ccc3s2)=NO1` (stereo not given) are -20% and -29%.
The corresponding values for `O=S1NC(Cc2coc3ccccc23)=NO1` (stereo not given) are less than -15% and -28%.
Consider `O=S1NC(CC2CCc3ccccc3C2)=NO1` (stereo not given), for which the figures for the Decrease in assay [1] and in assay [2] were less than -15% and -22%, respectively.
The corresponding values for `O=S1NC(Cc2cc3ccc(F)cc3o2)=NO1` (stereo not given) are less than -15% and -18%.
On the same counts, the results for `O=S1NC(Cc2coc3c(Cl)cccc23)=NO1` (stereo not given) are -26% and -54%.
For the molecule `CC1(COc2ccc(CC3SC(=O)NC3=O)cc2)CCCCC1` (stereo not given) [CIGLITAZONE], the Decrease in assay [1] is on record as less than -15%; in assay [2] it was -29%.
On the same counts, the results for `O=S1NC(Cc2cc3cc(F)ccc3o2)=NO1` (stereo not given) are less than -15% and -25%.
The corresponding values for `O=S1NC(Cc2c[nH]c3ccc(Br)cc23)=NO1` (stereo not given) are -22% and -30%.
The corresponding values for `O=S1NC(Cc2csc3ccccc23)=NO1` (stereo not given) are less than -15% and -30%.
With `O=S1NC(Cc2cccc(C(F)(F)F)c2)=NO1` (stereo not given), the results for the Decrease in assay [1] and in assay [2] were less than -15% and -34%, respectively.
The corresponding values for `O=S1NC(Cc2c[nH]c3ccccc23)=NO1` (stereo not given) are less than -15% and -22%.
The corresponding values for `O=S1NC(Cc2coc3ccc(Br)cc23)=NO1` (stereo not given) are less than -15% and less than 15%.
As for `CC(C)(C)c1ccc(CC2=NOS(=O)N2)cc1` (stereo not given), the results for the Decrease in assay [1] and in assay [2] were less than -15% and less than 15%, respectively.
The corresponding values for `O=S1NC(Cc2cc3ccccc3s2)=NO1` (stereo not given) are less than -15% and -42%.
On the same counts, the results for `O=S1NC(Cc2cc3cc(Cl)ccc3o2)=NO1` (stereo not given) are less than -15% and -23%.
As to `O=S1NC(Cc2ccc(OCc3ccccc3)cc2)=NO1` (stereo not given), in assay [2], the Decrease was less than -15%.
As for `Cc1ccc2occ(CC3=NOS(=O)N3)c2c1` (stereo not given), the Decrease in assay [1] is listed as less than -15%; in assay [2], -42%.
